Results published in ChEMBL document CHEMBL1123087, “Synthesis and antimetastatic properties of stereoisomeric tricyclic bis(dioxopiperazines) in the Lewis lung carcinoma model” (1985).

Assays:
Format in all cases: functional
[1] = species: Mus musculus; assay: Autopsy data was evaluated as average lung weight, mg
Outline: (§1)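 BDF1 female mice (19–21 g); Lewis lung carcinoma, 10⁶ cells implanted im in the leg on day 0, and the tumor-bearing leg amputated on day 8. Dosing after amputation was 160 mg/kg ip from day 8, Q2Dx4, given as a saline suspension. Survival was tracked to day 40. Mice dying and those killed on day 40 were autopsied for body weight, lung weight and metastasis counts (<2 mm, >2 mm). Survival was reported as median survival time and %ILS, with ≥25% ILS counted as active.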

[2] = species: Mus musculus; assay: Autopsy data was evaluated as average number of metastasis in <2 mm; outline: as §1
[3] = species: Mus musculus; assay: Autopsy data was evaluated as average number of metastasis in >2 mm; outline: as §1
[4] = species: Mus musculus; assay: Autopsy data was evaluated as average body weight/g; outline: as §1
[5] = test system: Mus musculus; assay: Effect on postoperative lewis lung carcinoma model, was evaluated as increase in life span on BDF1 female mice, administered intraperitoneally; outline: as §1
[6] = test system: Mus musculus; assay: Effect on postoperative lewis lung carcinoma model, was evaluated as […] on BDF1 female mice, administered intraperitoneally; design: unit not given beside the values; outline: as §1

For `O=C1CN2C[C@H]3C(=O)NC(=O)CN3C[C@@H]2C(=O)N1`, the Average lung weight [1] was 853 mg, the “Average No. of metastasis” value [2] was 0 and the “Average No. of metastasis” value [3] was 48. The Average body weight [4] was 16.9 g, the “Increase in life span” value [5] was 4% and the MST [6] was 28.

`O=C1CN2C[C@@H]3C(=O)N(CN4CCOCC4)C(=O)CN3C[C@@H]2C(=O)N1CN1CCOCC1` was tested, and the Average lung weight [1] was 358 mg, the “Average No. of metastasis” value [2] was 0 and the “Average No. of metastasis” value [3] was 6. For the same compound, the Average body weight [4] was 19.2 g, the “Increase in life span” value [5] was greater than 48% and the MST [6] was greater than 40.

`O=C1CN2C[C@H]3C(=O)N(CN4CCOCC4)C(=O)CN3C[C@@H]2C(=O)N1CN1CCOCC1` was tested, and the Average lung weight [1] was 700 mg, the “Average No. of metastasis” value [2] was 0 and the “Average No. of metastasis” value [3] was 38. The Average body weight [4] was 18.9 g, the “Increase in life span” value [5] was less than 0% and the MST [6] was 26.

`O=C1CN2C[C@@H]3C(=O)NC(=O)CN3C[C@@H]2C(=O)N1` was tested, and the Average lung weight [1] was 640 mg, the “Average No. of metastasis” value [2] was 0 and the “Average No. of metastasis” value [3] was 22. For the same compound, the Average body weight [4] was 19.3 g, the “Increase in life span” value [5] was 4% and the MST [6] was 28.
